Measurements taken from ChEMBL document CHEMBL3112511, “1,2-Dihydro-2-oxopyridine-3-carboxamides: the C-5 substituent is responsible for functionality switch at CB2 cannabinoid receptor” (Eur J Med Chem, 2014).
Activity calls are given as the source filed them. The rule behind the calls is not given here.

Legend:
Cannabinoid receptor 2 [1] = biological target: T1, Cannabinoid receptor 2 (Homo sapiens, UniProt P34972); test: Displacement of [3H]CP55,940 from human recombinant CB2 receptor expressed in HEK293 cell membranes after 90 mins
T1 sequence (P34972 whole entry): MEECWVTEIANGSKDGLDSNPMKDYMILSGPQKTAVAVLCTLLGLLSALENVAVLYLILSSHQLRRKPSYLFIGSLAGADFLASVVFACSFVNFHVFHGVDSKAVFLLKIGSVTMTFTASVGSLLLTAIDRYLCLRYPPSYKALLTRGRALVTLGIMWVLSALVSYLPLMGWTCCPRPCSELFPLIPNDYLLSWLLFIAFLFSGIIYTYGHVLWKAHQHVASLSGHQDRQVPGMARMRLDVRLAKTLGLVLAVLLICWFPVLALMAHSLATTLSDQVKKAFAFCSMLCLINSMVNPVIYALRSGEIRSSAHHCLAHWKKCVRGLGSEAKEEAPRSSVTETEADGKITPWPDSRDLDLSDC

Cannabinoid receptor 1 [2] = biological target: Cannabinoid receptor 1 (Homo sapiens, UniProt P21554); test: Displacement of [3H]CP55,940 from human recombinant CB1 receptor expressed in HEK293 cell membranes after 90 mins
Chain of Cannabinoid receptor 1 (Homo sapiens, UniProt P21554) (P21554 whole entry): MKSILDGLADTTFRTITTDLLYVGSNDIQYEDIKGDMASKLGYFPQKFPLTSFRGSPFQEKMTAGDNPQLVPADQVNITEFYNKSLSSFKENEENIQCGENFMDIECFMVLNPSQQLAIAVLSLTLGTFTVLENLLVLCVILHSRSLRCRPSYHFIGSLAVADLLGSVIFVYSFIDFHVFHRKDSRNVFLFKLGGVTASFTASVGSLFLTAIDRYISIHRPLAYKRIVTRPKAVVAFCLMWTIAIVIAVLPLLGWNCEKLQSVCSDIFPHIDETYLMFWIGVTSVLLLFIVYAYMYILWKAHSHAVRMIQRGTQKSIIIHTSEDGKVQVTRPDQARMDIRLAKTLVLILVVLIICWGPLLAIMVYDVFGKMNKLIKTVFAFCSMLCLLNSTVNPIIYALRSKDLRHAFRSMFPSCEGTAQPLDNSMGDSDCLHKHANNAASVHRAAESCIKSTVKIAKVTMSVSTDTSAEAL

HEK293 = test: Selectivity index, ratio of Ki for human recombinant CB1 receptor expressed in HEK293 cell membranes to Ki for human recombinant CB2 receptor expressed in HEK293 cell membranes; format: cell-based
[3] = Selectivity ratio of EC50 for CB1 receptor in rat cerebellar membranes to EC50 for human CB2 receptor expressed in CHO membranes; format: cell membranes
Cannabinoid receptor 2 [4] = biological target: T1, Cannabinoid receptor 2; test: Agonist activity at human CB2 receptor expressed in CHO membranes by [35S]GTPgammaS binding assay; format: functional, cell membranes
Procedure, shortened: (§1)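 [35S]GTPgammaS binding in membranes from hCB2-transfected CHO cells; stimulation or inhibition of constitutive activity measured from dose-response curves. Mock-transfected cell membranes as control. Three independent experiments in duplicate.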

Cannabinoid receptor 1 [5] = biological target: Cannabinoid receptor 1 (Rattus norvegicus, UniProt P20272); test: Agonist activity at CB1 receptor in rat cerebellar membranes by [35S]GTPgammaS binding assay; format: functional, cell membranes, Cerebellum, Membrane
Chain of Cannabinoid receptor 1 (Rattus norvegicus, UniProt P20272) (P20272 whole entry): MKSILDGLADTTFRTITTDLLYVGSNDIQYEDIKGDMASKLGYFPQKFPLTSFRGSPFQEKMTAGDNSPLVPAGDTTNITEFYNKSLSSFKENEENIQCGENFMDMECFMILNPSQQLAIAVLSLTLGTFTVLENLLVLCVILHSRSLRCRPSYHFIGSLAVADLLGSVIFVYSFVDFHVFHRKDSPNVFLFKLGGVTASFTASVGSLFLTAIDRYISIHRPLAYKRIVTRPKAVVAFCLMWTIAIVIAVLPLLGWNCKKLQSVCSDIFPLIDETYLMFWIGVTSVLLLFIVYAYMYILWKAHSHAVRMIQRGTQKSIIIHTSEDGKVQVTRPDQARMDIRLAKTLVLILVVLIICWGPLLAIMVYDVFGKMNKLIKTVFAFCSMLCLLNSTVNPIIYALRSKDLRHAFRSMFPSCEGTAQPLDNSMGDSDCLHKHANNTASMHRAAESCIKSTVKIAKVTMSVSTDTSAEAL
Procedure, shortened: (§2)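 [35S]GTPgammaS binding in rat cerebellar membranes as CB1R-mediated G protein activity; compounds tested for stimulation or antagonism. Three independent experiments in duplicate.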

[6] = biological target: Cannabinoid receptor 1 (Rattus norvegicus) (UniProt P20272); test: Agonist activity at CB1 receptor in rat cerebellar membranes at <10 uM by [35S]GTPgammaS binding assay; format: functional, cell membranes; conditions: Cerebellum, Membrane; procedure, shortened: as §2
Chain of Cannabinoid receptor 1 (Rattus norvegicus) (P20272 whole entry): as above

[7] = biological target: Cannabinoid receptor 1 (Rattus norvegicus) (UniProt P20272); test: Antagonist activity at CB1 receptor in rat cerebellar membranes at <10 uM by [35S]GTPgammaS binding assay; format: functional, cell membranes; conditions: Cerebellum, Membrane; procedure, shortened: as §2
Cannabinoid receptor 2 [8] = biological target: T1, Cannabinoid receptor 2; test: Inverse agonist activity at human CB2 receptor expressed in CHO membranes by [35S]GTPgammaS binding assay; format: functional, cell membranes; procedure, shortened: as §1
Cannabinoid receptor 2 [9] = biological target: T1, Cannabinoid receptor 2; test: Neutral antagonist activity at human CB2 receptor expressed in CHO membranes by [35S]GTPgammaS binding assay in presence of SR144528; format: functional, cell membranes
Procedure, shortened: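 [35S]GTPgammaS binding in hCB2-CHO membranes; compound added against inverse agonist SR144528 at 3 nM to assess reversal of its response. Three independent experiments in duplicate.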

Cannabinoid receptor 2 [10] = biological target: T1, Cannabinoid receptor 2; test: Competitive antagonist activity at human CB2 receptor expressed in CHO membranes assessed as inhibition of HU-210-induced [35S]GTPgammaS binding; format: functional, cell membranes; conditions: read-out: pA2 (converted)
Procedure, shortened: (§3)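 [35S]GTPgammaS binding in hCB2-CHO membranes; test compound against HU210 (1 nM for single-point reversal; full HU210 dose-responses for competitive analysis, pA2 derived). Three independent experiments in duplicate.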

Cannabinoid receptor 2 [11] = biological target: T1, Cannabinoid receptor 2; test: Partial inverse agonist activity at human CB2 receptor expressed in CHO membranes by [35S]GTPgammaS binding assay relative to basal control; format: functional, cell membranes; procedure, shortened: as §1
Cannabinoid receptor 2 [12] = biological target: T1, Cannabinoid receptor 2; test: Antagonist activity at human CB2 receptor expressed in CHO membranes assessed as inhibition of HU-210-induced [35S]GTPgammaS binding; format: functional, cell membranes; procedure, shortened: as §3

SMILES	Ki (Cannabinoid receptor 2 [1]) [µM]	Ki (Cannabinoid receptor 1 [2]) [µM]	Ratio Ki (HEK293)	other results
CCCn1cccc(C(=O)NC2CCC(C)CC2)c1=O (stereo not drawn)	0.583	> 10	–	–
CC1CCC(NC(=O)c2cccnc2OCc2ccc(F)cc2)CC1 (stereo not drawn)	0.08	0.884	11	–
CC1CCC(NC(=O)c2cccnc2OCc2ccccc2)CC1 (stereo not drawn)	0.594	3.09	5.2	–
O=C(O)CCCn1cccc(C(=O)NC2CCCCCC2)c1=O	> 10	> 10	–	–
O=C(NC1CCCCCC1)c1cc(-c2ccc(F)cc2)cn(CCN2CCOCC2)c1=O	0.063	2.73	43.4	–
CCCCn1cc(Br)cc(C(=O)NC2CCCCCC2)c1=O	0.0051	0.023	4.5	–
O=C(NC1CCCCCC1)c1cccn(Cc2ccc(F)cc2)c1=O	–	–	5.5	Ratio EC50 [3]: 200; EC50 (Cannabinoid receptor 2 [4]): 0.00631 µM; EC50 (Cannabinoid receptor 1 [5]): 1.58 µM
O=C(NC1CCCCCC1)c1cccn(Cc2ccccc2)c1=O	0.008	0.056	7	–
CCOC(=O)/C=C/c1cc(C(=O)NC2CCCCCC2)c(=O)n(Cc2ccc(F)cc2)c1	0.0137	0.0248	1.8	–
O=C(NC1CCCCCC1)c1cc(Br)cn(CCN2CCOCC2)c1=O	0.065	0.243	3.7	–
O=C(NC1CCCCCC1)c1cc(-c2ccccc2)cn(Cc2ccc(F)cc2)c1=O	0.0012	0.035	29	Activity [6]: inactive; Activity [7]: inactive; IC50 (Cannabinoid receptor 2 [8]): 0.00158 µM
COc1ccc(-c2cc(C(=O)NC3CCCCCC3)c(=O)n(Cc3ccc(F)cc3)c2)cc1	0.001	0.063	63	Activity (Cannabinoid receptor 2 [9]): Active; Activity [6]: inactive; Kb (Cannabinoid receptor 2 [10]): 0.1 µM; Activity (Cannabinoid receptor 2 [11]): 88%; inhibition (Cannabinoid receptor 2 [12]): Dose-dependent effect; Activity [7]: inactive; Activity (Cannabinoid receptor 2 [4]): inactive
CCOC(=O)CCCn1cccc(C(=O)NC2CCCCCC2)c1=O	1.83	> 10	–	–
O=C(NC1CCCCCC1)c1cccnc1OCc1ccccc1	0.481	1.92	4	–
O=C(NC1CCCCCC1)c1cccn(Cc2cccc(I)c2)c1=O	0.397	1.83	4.6	–
O=C(NC1CCCCCC1)c1cc(-c2ccc(F)cc2)cn(Cc2ccc(F)cc2)c1=O	0.0028	0.024	8.6	–
CCCCOc1ncc(Br)cc1C(=O)NC1CCCCCC1	0.396	> 10	–	–
CC1CCC(NC(=O)c2cccn(Cc3ccccc3)c2=O)CC1 (stereo not drawn)	0.053	0.386	7.3	–
O=C(NC1CCCCCC1)c1cc(Br)cn(Cc2ccc(F)cc2)c1=O	0.0022	0.0088	4	–
CC1CCC(NC(=O)c2cccn(CCO)c2=O)CC1 (stereo not drawn)	> 10	> 10	–	–
CC1CCC(NC(=O)c2cccn(Cc3ccc(F)cc3)c2=O)CC1 (stereo not drawn)	0.0048	0.07	14.6	–
O=C(NC1CCCCCC1)c1cccn(Cc2ccc(I)cc2)c1=O	0.187	1.27	6.8	–
CC1CCC(NC(=O)c2cccn(CCCO)c2=O)CC1 (stereo not drawn)	> 10	> 10	–	–
CCCCn1cccc(C(=O)NC2CCC(C)CC2)c1=O (stereo not drawn)	0.104	1.62	15.6	–
O=C(NC1CCCCCC1)c1cccn(Cc2ccc(Cl)cc2)c1=O	0.0042	0.055	13.1	–
O=C(NC1CCCCCC1)c1cc(/C=C/c2ccccc2)cn(Cc2ccc(F)cc2)c1=O	0.0079	0.024	3	–
